Screening data (PubChem BioAssay)
Compounds with a hit are over-represented: about 4.2% of the library has one in this group of screens.
GAA850 FXN act: FXN promoter activators, primary screen, cell-based, luciferase luminescence, HEK293 lucGAA850 | HEK293 lucGAA850 FXN promoter luciferase reporter, 24 h; percent of 10 µM SAHA response | activation, % at 6 µM | 0.56% of 360,000 active | AID 540364, 2011;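 active means activation above the average of all compounds screened plus 3 SD, cutoff fixed separately per campaign, cut at about 7.5% in these data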;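 further: 0% = DMSO wells and 100% = 10 µM SAHA wells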
CTSL1 counter: Fasciola hepatica cathepsin L1 inhibitors, primary screen, counter-screen for PFM18AAP inhibitor project, biochemical, QFRET, fluorogenic peptide substrate | 0.49% of 300,000 active | AID 1906, 2009 | inhibition, % at 5.96 µM | recombinant F. hepatica cathepsin L1, Z-Leu-Arg-MCA fluorescence;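 active means inhibition above the mean of all tested compounds plus 3 SD, set per screening campaign, cut at about 17% in these data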;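 further: 0% = plate median of test compound wells and 100% = 1 µM Z-Phe-Ala-diazomethylketone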
HDAC3 inh: HDAC3 deacetylase inhibitors, primary screen, biochemical, fluorescence, cell-free homogeneous; inhibition, % at 8.3 µM; 0.15% of 320,000 active; Histone deacetylase 3 (Homo sapiens), O15379; recombinant HDAC3, fluorogenic peptide/trypsin coupled; in the data active means inhibition above about 26%, passing the limit was not always enough; inconclusive means no clear call, values can overlap the other calls
Target sequence (O15379 whole entry, looked up): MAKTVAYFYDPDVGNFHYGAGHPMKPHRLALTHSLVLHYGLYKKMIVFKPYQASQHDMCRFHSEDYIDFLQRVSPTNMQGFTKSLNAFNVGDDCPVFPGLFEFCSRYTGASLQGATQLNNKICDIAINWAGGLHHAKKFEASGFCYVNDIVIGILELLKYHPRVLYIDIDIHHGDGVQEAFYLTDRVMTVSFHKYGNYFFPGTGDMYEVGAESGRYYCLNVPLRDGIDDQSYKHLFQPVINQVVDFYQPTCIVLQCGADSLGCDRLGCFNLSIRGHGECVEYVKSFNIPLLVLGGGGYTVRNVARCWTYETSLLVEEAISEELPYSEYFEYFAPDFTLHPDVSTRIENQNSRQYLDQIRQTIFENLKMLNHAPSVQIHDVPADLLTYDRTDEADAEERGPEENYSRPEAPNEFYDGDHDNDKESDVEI
AHR act: AHR activators, primary screen, cell-based, luminescence, luciferase reporter, human | 2.5% of 320,000 active | activation, % at 5 µM | AHR-responsive luciferase reporter cells; in the data active means activation above about 47%;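 further: 0% = vehicle wells and 100% = reference agonist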
SENP1 FRET inh: human SENP1 catalytic domain inhibitors, primary screen, biochemical, FRET, uHTS | Sentrin-specific protease 1 (Homo sapiens), Q9P0U3 | recombinant SENP1 catalytic domain, CyPet-SUMO1-YPet FRET cleavage | inhibition, % at 10 µM | 0.21% of 360,000 active;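 active means inhibition at least 30% at 10 µM, raw YFP signal under a set limit, fluorescence ratio 0.5 to 1.5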;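 further: 0% = enzyme with DMSO and 100% = no enzyme wells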
Target sequence (Q9P0U3 419-644 limits assumed): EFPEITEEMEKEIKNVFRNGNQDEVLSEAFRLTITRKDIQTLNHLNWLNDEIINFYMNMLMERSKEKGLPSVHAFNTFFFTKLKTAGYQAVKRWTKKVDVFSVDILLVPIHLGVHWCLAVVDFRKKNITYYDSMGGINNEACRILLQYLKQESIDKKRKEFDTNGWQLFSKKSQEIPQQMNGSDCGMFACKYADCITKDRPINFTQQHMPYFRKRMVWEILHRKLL
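Material – human SENP1 catalytic domain · Input – SENP1 enzyme, 20 pM final · Compound dosing – single concentration of 10 µM compound, 0.5% DMSO final · Timing – enzyme reaction for 50 min at room temperature, dark · Measured by – FRET fluorescence in CFP and YFP emission channels · Control set – no-enzyme wells low, DMSO-plus-enzyme wells high control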
PfM18AAP inh: PfM18AAP inhibitors, malaria aminopeptidase, primary screen, biochemical, QFRET, recombinant enzyme; inhibition, % at 7.35 µM; AID 1822, 2009; H-Glu-NHMec fluorogenic cleavage; 1.2% of 290,000 active;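 active means inhibition above the campaign mean inhibition over all tested compounds plus 3 SD, cut at about 28% in these data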;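 further: 0% = plate median of test compound wells and 100% = 2 mM ZnCl2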
SENP1 conf: human SENP1 catalytic domain inhibitors, confirmation, biochemical, FRET endpoint, single concentration; shares compounds with SENP1 FRET inh; recombinant SENP1, CyPet-SUMO1-YPet FRET cleavage; inhibition, % at 10 µM; AID 651678, 2012; 34% of 520 active; in the data active means inhibition mostly above about 35%, no sharp cut-off; inactive means mostly below about 32%;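 further: 0% = enzyme with DMSO and 100% = no enzyme control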
SENP1 kinetic: human SENP1 catalytic domain inhibitors, confirmation, biochemical, kinetic FRET, single concentration. AID 651690, 2012. inhibition, % at 10 µM. recombinant SENP1, CyPet-SUMO1-YPet FRET kinetic cleavage. 26% of 520 active. shares compounds with SENP1 FRET inh; in the data active means inhibition mostly above about 32%, no sharp cut-off; inactive means mostly below about 29%;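 further: 0% = DMSO with enzyme and 100% = no enzyme substrate only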
Active calls of the source: *; ? = inconclusive; nt = no result shown.

SMILES	GAA850 FXN act	CTSL1 counter	HDAC3 inh	AHR act	SENP1 FRET inh	PfM18AAP inh	SENP1 conf	SENP1 kinetic
CSc1ccc(CN2CCC2(C)C(=O)Nc2cnc3ccccc3c2)cc1 (centres undefined)	1	nt	nt	nt	1	nt	nt	nt
CCN1/C(=C\C=C2\C(=O)N(C)C(=S)N2C)Sc2ccccc21	-2	-2	-6	-2	37*	16	-9	-11
O=C(c1ccccc1)[C@@H]1[C@@H]2C(=O)N(c3ccc(F)cc3)C(=O)[C@@H]2C2CCCN21 (some centres undefined)	6	3	-4	8	76*	-1	73*	48*
CCOC(=O)C1(C)CCCN(C(=O)c2cc(C)oc2C)C1 (centres undefined)	1	nt	nt	nt	0	nt	nt	nt
COc1ccc(/C(C)=N/Nc2nc(C)cc(-c3ccccc3)n2)cc1	-5	-3	-1	16	2	nt	nt	nt
c1ccc(NC2=Nc3cccc4cccc2c34)cc1	3	5	6	13	74*	6	43*	25
O=C(CNCC1CCCO1)Nc1ccc([N+](=O)[O-])cc1C(=O)Nc1ccccc1F (centres undefined)	2	3	nt	43	0	11	nt	nt
Nc1c(-c2ccc(C(F)(F)F)cc2)nc2ncccn12	nt	nt	nt	nt	53*	nt	16	9
Cc1ccc(C(=O)O/N=C(\N)Cc2cccs2)c(Cl)c1	-1	-1	1	-10	1	-9	nt	nt
Cc1cc(C(=O)CCl)c(C)n1-c1cccc(S(=O)(=O)N2CCOCC2)c1	nt	7	-2	0	nt	6	nt	nt
Cc1ccc(S(=O)(=O)NC2CC2)cc1[N+](=O)[O-]	0	-1	0	1	1	-12	nt	nt
N#C/C(=C\c1cc2ccccc2nc1N1CCCCC1)C(N)=O	2	0	3	7	43*	8	36*	22
COC(=O)Nc1nnc(-c2ccncc2)s1	2	4	-42	14	-3	2	nt	nt
O=C(CCCCCN1C(=O)c2ccccc2C1=O)Nc1ccccc1	-1	5	-2	-1	0	2	nt	nt
CCc1nnc(N/N=C/c2ccc(O)c(OC)c2)n1N	-1	-2	-2	6	2	-1	nt	nt
Cc1ccccc1C(=O)Nc1ccnn1C1CCN(C2CCSCC2)CC1	-1	1	1	6	-53	3	nt	nt
O=S(=O)(N/N=C/c1ccc(N2CCOCC2)cc1)c1ccccc1	0	2	3	2	37*	6	32	25
COc1ccc(-c2ccc3c(c2)S(=O)(=O)c2cccc(C(=O)NCc4cc(C)oc4C(F)(F)F)c2C3=O)cc1OC	1	nt	0	3	59*	nt	44*	34*
Cc1ccc(/C=N/Nc2ccc(Cl)nn2)cc1	5	3	-1	17	1	-2	nt	nt
COc1ccc(NC(=O)c2cc(-c3cc(F)ccc3OC(C)C)n[nH]2)c(C)c1	3	nt	nt	nt	2	nt	nt	nt
Cc1ccc(S(=O)(=O)N2CCN(C(=O)n3ccnc3)CC2)cc1	3	nt	3	0	0	nt	nt	nt
CCc1ccc(NC(=O)/C(C#N)=C/c2cc3ccc(C)cc3nc2N2CCOCC2)cc1	0	-4	-1	3	30	-4	nt	nt
COc1ccc2c(-c3ccccc3)cc(SCC(N)=O)nc2c1	4	-8	-2	4	30*	-2	14	17
O=C1C2=C(SCCS2)C(=O)N1CCCO	-1	0	?	1	54*	10	48*	29
O=C(/C=C/c1cccs1)Nc1nncs1	2	4	1	30	1	3	nt	nt
SMILES	GAA850 FXN act	CTSL1 counter	HDAC3 inh	AHR act	SENP1 FRET inh	PfM18AAP inh	SENP1 conf	SENP1 kinetic
CCn1c(/C=C/c2cc(Br)ccc2O)nc2ccccc2c1=O	1	1	-3	16	78*	1	36*	33
Cc1ccc(CNC(=O)CC(C)S(=O)(=O)c2ccc3c(c2)NC(=O)CS3)o1 (centres undefined)	1	-1	-1	1	36*	-26	18	24*
Nc1cc2cccnc2cc1Cl	-1	nt	nt	nt	42*	nt	19	4
Nc1nc(N=Nc2ccc(O)cc2)cc(=O)[nH]1	2	nt	nt	nt	72*	nt	65*	44*
CCSC1=N/C(=C\C=C2/Oc3ccccc3N2CC)C(=O)S1	2	-4	nt	75*	43*	2	28	17
Cc1cccc(/C=N/n2c(-c3ccccc3)n[nH]c2=S)c1O	4	2	1	14	31*	10	-6	13
NC(=O)N/N=C/c1ccc(N2CCOCC2)s1	3	2	5	11	47*	22	75*	52*
CC1(C)c2ssc(=S)c2-c2ccccc2N1C(=O)c1ccco1	-2	0	4	1	32*	0	4	9
Cc1cc(N2CCN(c3nc(-c4ccc([N+](=O)[O-])cc4)cs3)CC2)c2ccccc2n1	-2	-4	3	1	45*	-5	15	14
C/C(=N\NC(=O)c1ccc(C)cc1C)c1ccc2c(c1)Nc1ccccc1S2	0	1	9	0	61*	-11	6	-6
Cc1cc(C(=O)N2CCc3c([nH]c4ccccc34)C2c2cccc(Cl)c2)nn1C (centres undefined)	3	2	11	41	-13	5	nt	nt
CC1CCCCN1C(=O)Cn1nnc(-c2cccnc2)n1 (centres undefined)	1	-2	-3	2	30*	-9	34	23
O=C(CC(O)c1ccncc1)c1ccccc1O (centres undefined)	2	nt	nt	nt	3	nt	nt	nt
CC(=O)Cn1ncc(N(C)Cc2ccccc2)c(Cl)c1=O	3	2	-2	2	6	-3	nt	nt
O=c1[nH]c(/C(Cl)=C/c2cc(Cl)ccc2O)nc2cc(Cl)ccc12	0	0	nt	34	59*	2	89*	73*
